Results taken from ChEMBL document CHEMBL2434842, “Approaches to protozoan drug discovery: phenotypic screening” (J Med Chem, 2013).
Structures can show the parent of a compound that is named as a salt. Blank lines part the entries; values can stand above or below the compound they belong to.

Experiments:
Plasmodium falciparum [1] = test: Antimalarial activity against asexual stage of Plasmodium falciparum 3D7 after 72 hrs by image-based HTS assay; type: functional, organism-based; details: 3D7, 72 h
Plasmodium falciparum [2] = test: Antimalarial activity against late (4 to 5) gametocytic stage of Plasmodium falciparum after 72 hrs by image-based HTS assay; type: functional, organism-based
How it was run: (§1)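 P. falciparum early (I–III) or late (IV–V) gametocytes from the authors' large-scale synchronized culture. Exposed to compound in dose response for 72 h. Activity read in an image-based assay. IC50 from duplicate or triplicate points, n ≥ 2, reported as mean ± SD.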

Plasmodium falciparum [3] = test: Antimalarial activity against early (1 to 3) gametocytic stage of Plasmodium falciparum after 72 hrs by image-based HTS assay; type: functional, organism-based; how it was run: as §1
[4] = Selectivity ratio of cytotoxic activity against mouse NIH/3T3 cells to antitrypanosomal activity against amastigote stage of Trypanosoma cruzi
Trypanosoma cruzi = test: Antitrypanosomal activity against amastigote stage of Trypanosoma cruzi infected in mouse NIH/3T3 cells after 48 hrs by Hoechst staining assay; type: functional, organism-based; details: NIH3T3, 48 h
Plasmodium falciparum [5] = test: Antimalarial activity against late (4 to 5) gametocytic stage of Plasmodium falciparum at 100 uM after 72 hrs by image-based HTS assay relative to control; type: functional
How it was run: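 Image-based assay on late-stage (IV–V) P. falciparum gametocytes taken from large-scale production of pure synchronized gametocytes. Compound exposure was 72 h in dose response, with duplicate or triplicate points per concentration and n ≥ 2 independent runs.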

[6] = tested on: Trypanosoma brucei brucei; test: Antitrypanosomal activity against bloodstream form of Trypanosoma brucei brucei 427 after 3 days by Alamar Blue assay; type: functional, organism-based; details: Trypanosoma brucei, 427, 72 h
[7] = tested on: Trypanosoma brucei brucei; test: Trypanocidal activity against Trypanosoma brucei brucei by Alamar Blue assay; type: functional, organism-based
Plasmodium falciparum [8] = test: Antimalarial activity against late (4 to 5) gametocytic stage of Plasmodium falciparum at 120 uM after 72 hrs by image-based HTS assay relative to control; type: functional
Plasmodium falciparum [9] = test: Antimalarial activity against early (1 to 3) gametocytic stage of Plasmodium falciparum at 120 uM after 72 hrs by image-based HTS assay relative to control; type: functional

SMILES: CCN(CC)Cc1cc(Nc2ccnc3cc(Cl)ccc23)ccc1O
IC50 (Plasmodium falciparum [1]): 28 nM
IC50 (Plasmodium falciparum [2]): 4490 nM
IC50 (Plasmodium falciparum [3]): 159 nM

IC50 (Plasmodium falciparum [1]): 200 nM
IC50 (Plasmodium falciparum [3]): 220 nM
SMILES: O[C@@H](c1cc(C(F)(F)F)nc2c(C(F)(F)F)cccc12)[C@H]1CCCCN1 (relative stereo) [(S,R)-MEFLOQUINE]

SMILES: C[C@H]1[C@@H](O)O[C@@H]2O[C@@]3(C)CC[C@H]4[C@H](C)CC[C@@H]1[C@@]24OO3 [ARTENIMOL]
IC50 (Plasmodium falciparum [1]): 0.7 nM

SMILES: C[C@H]1[C@H](OC(=O)CCC(=O)O)O[C@@H]2O[C@@]3(C)CC[C@H]4[C@H](C)CC[C@@H]1[C@@]24OO3 [ARTESUNATE]
IC50 (Plasmodium falciparum [2]): 3.43 nM

SMILES: c1ccc(-c2ccc(C(c3ccccc3)n3ccnc3)cc2)cc1 (stereo unspecified) [BIFONAZOLE]
selectivity ratio ([4]; NIH/3T3 cells): > 91.6
IC50 (Trypanosoma cruzi): 204 nM

SMILES: CCN(CC)CCCC(C)Nc1ccnc2cc(Cl)ccc12 (stereo unspecified) [CHLOROQUINE]
inhibition at 100 µM (Plasmodium falciparum [5]): 100%

IC50 (Trypanosoma cruzi): 187 nM
SMILES: Clc1ccccc1C(c1ccccc1)(c1ccccc1)n1ccnc1 [CLOTRIMAZOLE]
selectivity ratio ([4]; NIH/3T3 cells): > 87.2

IC50 [6]: 1.14 nM
SMILES: C/C=C/C[C@@H](C)[C@@H](O)[C@H]1C(=O)N[C@@H](CC)C(=O)N(C)CC(=O)N(C)[C@@H](CC(C)C)C(=O)N[C@@H](C(C)C)C(=O)N(C)[C@@H](CC(C)C)C(=O)N[C@@H](C)C(=O)N[C@H](C)C(=O)N(C)[C@@H](CC(C)C)C(=O)N(C)[C@@H](CC(C)C)C(=O)N(C)[C@@H](C(C)C)C(=O)N1C [CYCLOSPORINE]

IC50 (Plasmodium falciparum [1]): 2.2 nM
IC50 (Plasmodium falciparum [2]): 0.7 nM
SMILES: CC[C@H](C)[C@H](NC(=O)[C@H]([C@@H](C)CC)N(C)C(C)=O)C(=O)N[C@H](C(=O)N[C@@H](CC(C)C)C(=O)[C@@]1(C)CO1)[C@@H](C)O [EPOXOMYCIN]

SMILES: CC(=O)N1CCN(c2ccc(OCC3COC(Cn4ccnc4)(c4ccc(Cl)cc4Cl)O3)cc2)CC1 (stereo unspecified) [KETOCONAZOLE]
selectivity ratio ([4]; NIH/3T3 cells): > 853
IC50 (Trypanosoma cruzi): 22.7 nM

IC50 (Trypanosoma cruzi): 67.1 nM
SMILES: N#C/C(=C1/SCC(c2ccccc2Cl)S1)n1ccnc1 (stereo unspecified) [LANOCONAZOLE]
selectivity ratio ([4]; NIH/3T3 cells): 306

IC50 [6]: 940 nM
SMILES: CC[C@H](C)C(=O)O[C@H]1CCC=C2C=C[C@H](C)[C@H](CC[C@@H]3C[C@@H](O)CC(=O)O3)[C@H]21 [MEVASTATIN]

SMILES: Clc1ccc(COC(Cn2ccnc2)c2ccc(Cl)cc2Cl)c(Cl)c1 (stereo unspecified) [MICONAZOLE NITRATE]
selectivity ratio ([4]; nih/3t3): > 19.5
IC50 (Trypanosoma cruzi): 826 nM

SMILES: CO[C@@]12[C@H](COC(N)=O)C3=C(C(=O)C(C)=C(N)C3=O)N1C[C@@H]1N[C@@H]12 [MITOMYCIN]
IC50 [7]: 1000 nM

SMILES: O=C1c2c(O)ccc(O)c2C(=O)c2c(NCCNCCO)ccc(NCCNCCO)c21 [MITOXANTRONE HYDROCHLORIDE]
IC50 [6]: 2.4 nM
IC50 [7]: 1000 nM

SMILES: Clc1ccc(CO/N=C(\Cn2ccnc2)c2ccc(Cl)cc2Cl)c(Cl)c1 [OXICONAZOLE NITRATE]
selectivity ratio ([4]; nih/3t3): > 46.3
IC50 (Trypanosoma cruzi): 388 nM

SMILES: CC(=O)O[C@H]1C(=O)[C@@]2(C)[C@H]([C@H](OC(=O)c3ccccc3)[C@]3(O)C[C@H](OC(=O)[C@H](O)[C@@H](NC(=O)c4ccccc4)c4ccccc4)C(C)=C1C3(C)C)[C@]1(OC(C)=O)CO[C@@H]1C[C@@H]2O [PACLITAXEL]
IC50 [7]: 1000 nM

SMILES: COc1cc(NC(C)CCCN)c2ncccc2c1 (stereo unspecified) [PRIMAQUINE]
IC50 (Plasmodium falciparum [1]): 6090 nM
inhibition at 120 µM (Plasmodium falciparum [8]): 40%
IC50 (Plasmodium falciparum [3]): 5860 nM

IC50 (Plasmodium falciparum [1]): 64 nM
IC50 (Plasmodium falciparum [2]): 46 nM
IC50 (Plasmodium falciparum [3]): 137 nM
SMILES: COc1ccc(C[C@H](N)C(=O)N[C@H]2[C@@H](O)[C@H](n3cnc4c(N(C)C)ncnc43)O[C@@H]2CO)cc1 [PUROMYCIN]

SMILES: CCc1nc(N)nc(N)c1-c1ccc(Cl)cc1 [PYRIMETHAMINE]
IC50 (Plasmodium falciparum [1]): 14 nM
inhibition at 120 µM (Plasmodium falciparum [8]): 100%
inhibition at 120 µM (Plasmodium falciparum [9]): 40%

IC50 (Plasmodium falciparum [1]): 46 nM
IC50 (Plasmodium falciparum [2]): 1300 nM
IC50 (Plasmodium falciparum [3]): 131 nM
SMILES: COc1ccc2nc3cc(Cl)ccc3c(Nc3cc(CN4CCCC4)c(O)c(CN4CCCC4)c3)c2n1 [PYRONARIDINE]

IC50 (Plasmodium falciparum [1]): 1070 nM
IC50 (Plasmodium falciparum [2]): 3370 nM
SMILES: COc1cc(C)c2c(Oc3cccc(C(F)(F)F)c3)c(OC)cc(NC(C)CCCN)c2n1 (stereo unspecified) [TAFENOQUINE]

IC50 [6]: 94 nM
SMILES: CC[C@]1(O)C[C@@H]2CN(CCc3c([nH]c4ccccc34)[C@@](C(=O)OC)(c3cc4c(cc3OC)N(C)[C@H]3[C@@](O)(C(=O)OC)[C@H](OC(C)=O)[C@]5(CC)C=CCN6CC[C@]43[C@@H]65)C2)C1 [VINBLASTINE]

IC50 [6]: 30 nM
SMILES: CC[C@]1(O)C[C@H]2CN(CCc3c([nH]c4ccccc34)[C@@](C(=O)OC)(c3cc4c(cc3OC)N(C=O)[C@H]3[C@@](O)(C(=O)OC)[C@H](OC(C)=O)[C@]5(CC)C=CCN6CC[C@]43[C@@H]65)C2)C1 [VINCRISTINE]

SMILES: C[C@@H](c1ncncc1F)[C@](O)(Cn1cncn1)c1ccc(F)cc1F [VORICONAZOLE]
selectivity ratio ([4]; NIH/3T3 cells): 212
IC50 (Trypanosoma cruzi): 96.5 nM
